{"data": "Published values pooled from the literature", "target": "Receptor-interacting serine/threonine-protein kinase 1 (RIPK1, Homo sapiens, UniProt Q13546)", "One construct used (Q13546 1-671)": "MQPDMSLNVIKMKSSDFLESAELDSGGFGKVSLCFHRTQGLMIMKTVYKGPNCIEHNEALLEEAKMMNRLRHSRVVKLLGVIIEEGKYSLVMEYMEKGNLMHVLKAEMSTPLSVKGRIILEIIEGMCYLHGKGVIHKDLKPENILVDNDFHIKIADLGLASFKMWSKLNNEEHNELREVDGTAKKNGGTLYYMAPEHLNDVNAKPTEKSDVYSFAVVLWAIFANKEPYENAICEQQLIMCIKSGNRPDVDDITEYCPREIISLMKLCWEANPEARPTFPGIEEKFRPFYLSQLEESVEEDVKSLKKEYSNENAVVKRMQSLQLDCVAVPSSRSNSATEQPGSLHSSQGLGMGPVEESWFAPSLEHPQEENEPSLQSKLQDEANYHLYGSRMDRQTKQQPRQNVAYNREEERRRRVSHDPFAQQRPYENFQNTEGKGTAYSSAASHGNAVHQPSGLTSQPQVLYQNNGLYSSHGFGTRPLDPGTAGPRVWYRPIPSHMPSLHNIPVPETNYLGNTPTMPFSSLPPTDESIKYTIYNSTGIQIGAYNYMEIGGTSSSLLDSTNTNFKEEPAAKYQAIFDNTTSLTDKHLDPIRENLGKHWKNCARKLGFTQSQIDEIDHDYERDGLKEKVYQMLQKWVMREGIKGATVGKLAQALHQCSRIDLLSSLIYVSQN", "note": "Protocols differ between the studies behind these lines."}
{"SMILES": "C[C@@H]1CCN(c2nccc(-c3cnn4ncccc34)n2)C1", "assay": "binding", "setting": "1 µM", "remaining binding": "100%"}
{"SMILES": "c1cncc(-c2cccc(Nc3nccc(NC4CCCCC4)n3)c2)c1", "assay": "binding, competition with immobilised ligand", "setting": "10 µM", "remaining binding": "98%"}
{"SMILES": "O=C(Nc1c[nH]nc1C(=O)NC1CCNCC1)c1cc(F)cc(F)c1", "assay": "binding, competition with immobilised ligand", "setting": "1 µM", "remaining binding": "100%"}
{"SMILES": "Cc1cnn2ncc(-c3ccnc(N(C)C)n3)c2c1", "assay": "binding", "setting": "1 µM", "remaining binding": "100%"}
{"SMILES": "O=C(NCCCN1CCOCC1)c1ccc(Nc2ncc(Cl)c(-c3ccc(Cl)s3)n2)cc1", "assay": "binding, competition with immobilised ligand", "setting": "1 µM", "remaining binding": "45%"}
{"SMILES": "Cc1c(C(=O)O)cc(-c2ccc(C3CCNCC3)cc2)c2ccc(-c3ccc(C(F)(F)F)cc3)cc12", "assay": "binding, competition with immobilised ligand", "setting": "1 µM", "remaining binding": "100%"}
{"SMILES": "COc1ncc2cc3ccccc3nc2c1C#N", "assay": "cell-free assay, competition with immobilised ligand", "setting": "5 µM", "remaining binding": "100%"}
{"SMILES": "O=C(c1ccc(Nc2ncc(Cl)c(-c3cc4ccccc4s3)n2)cc1)N1CCC(N2CCCC2)CC1", "assay": "binding, competition with immobilised ligand", "setting": "1 µM", "remaining binding": "2.5%"}
{"SMILES": "COc1cnc(Nc2cccc(S(N)(=O)=O)c2)nc1N1CCN(c2ccccc2)C(=O)C1", "assay": "binding, competition with immobilised ligand", "setting": "1 µM", "remaining binding": "100%"}
{"SMILES": "CCCOc1ccc([C@@H]2[C@@H](C(=O)O)[C@H](c3ccc4c(c3)OCO4)CN2CC(=O)Nc2c(CC)cccc2CC)cc1", "assay": "cell-free assay, competition with immobilised ligand", "setting": "1 µM", "remaining binding": "55%"}
{"SMILES": "CN(c1nccc(-c2cnn3ncccc23)n1)C1CC1", "assay": "binding", "setting": "1 µM", "remaining binding": "100%"}
{"SMILES": "COc1cc(-c2cn(C3CCc4c(F)cccc4N(CC(F)(F)F)C3=O)nn2)ccc1-n1cnc(C)c1 (stereo not shown)", "assay": "cell-free assay, competition with immobilised ligand", "setting": "1 µM", "remaining binding": "100%"}
{"SMILES": "O=C(c1ccc(Nc2ncc(Cl)c(-c3ccc(Cl)s3)n2)cc1)N1CCC(N2CCCC2)CC1", "assay": "binding, competition with immobilised ligand", "setting": "1 µM", "remaining binding": "0.5%"}
{"SMILES": "CN(C)c1ncnc(-c2ccc3nc(Nc4cc(CN5CCN(C(=O)CC(F)(F)F)CC5)ccn4)[nH]c3c2)c1Cl", "assay": "cell-free assay, competition with immobilised ligand", "setting": "1 µM", "remaining binding": "93%"}
{"SMILES": "COc1cnc(Nc2cccc(S(N)(=O)=O)c2)nc1N1CCN(c2ccccc2)CC1", "assay": "binding, competition with immobilised ligand", "setting": "1 µM", "remaining binding": "100%"}
{"SMILES": "c1cnn2ncc(-c3ccnc(N4CCC45COC5)n3)c2c1", "assay": "binding", "setting": "1 µM", "remaining binding": "83%"}
{"SMILES": "Nc1ncc2c(n1)-c1c([nH]c3ccc(C#CC4CC4)cc13)CCCC2", "assay": "binding, competition with immobilised ligand", "setting": "1 µM", "remaining binding": "100%"}
{"SMILES": "COc1ccnn2ncc(-c3ccnc(N(C)C)n3)c12", "assay": "binding", "setting": "1 µM", "remaining binding": "96%"}
{"SMILES": "O=C(Nc1ccc(Oc2ccc(F)cc2)cc1)N1CCc2ncccc2[C@H]1c1ccc(F)cc1", "assay": "cell-free assay, competition with immobilised ligand", "setting": "1 µM", "remaining binding": "100%"}
